Screening data as filed in PubChem BioAssay.
The list is not random: actives were taken first. Their share in the collection is about 1.9%.
NPY Y2 blocker = antagonists of human neuropeptide Y receptor Y2; P49146; NPY-Y2 expressing cells, antagonist mode; inhibition, % at 2.7 µM; 0.99% of 140,000 active; in the data active = inhibition above about 17%;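 also: 0% = vehicle with agonist challenge and 100% = reference antagonist with challenge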
NPY-Y1 antag = blocks the human neuropeptide Y Y1 receptor; HEK293-CNG Y1 cells, membrane potential fluorescence; NPY at EC95, then isoproterenol; P25929; inhibition, % at 3.6 µM; AID 1040; 1% of 200,000 active;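 active = inhibition above the campaign mean inhibition of all tested compounds plus 3 SD, cut at about 20% in these data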;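 also: 0% = DMSO wells given NPY plus isoproterenol and 100% = isoproterenol alone without NPY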
Target sequence (P25929 whole entry, looked up): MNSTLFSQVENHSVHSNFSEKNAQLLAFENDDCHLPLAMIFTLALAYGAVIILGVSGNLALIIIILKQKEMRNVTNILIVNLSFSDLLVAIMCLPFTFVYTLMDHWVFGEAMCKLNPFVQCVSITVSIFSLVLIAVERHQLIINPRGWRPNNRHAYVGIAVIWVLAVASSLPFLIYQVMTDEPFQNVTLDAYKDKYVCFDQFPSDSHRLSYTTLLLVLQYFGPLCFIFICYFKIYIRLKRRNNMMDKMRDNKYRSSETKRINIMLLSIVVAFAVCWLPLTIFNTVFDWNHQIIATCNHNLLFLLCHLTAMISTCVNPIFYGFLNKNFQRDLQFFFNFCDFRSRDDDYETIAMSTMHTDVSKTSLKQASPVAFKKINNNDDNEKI
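Assay system: HEK293 cells with Y1 receptor plus CNG channel | Probe or stimulus: NPY (25 nM), isoproterenol (1 µM), Ro 20-1724 (25 µM) | Timing: Compound incubation 1 h at room temperature, readout 45 min post-stimulation | Measured by: Membrane-potential fluorescent dye readout | Benchmarks: High control isoproterenol alone, low control NPY with isoproterenol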
NPY-Y2 PAM-ag = human NPY-Y2 potentiation or agonism, primary screen. P49146. cells expressing NPY-Y2, potentiator/agonist read-out. activation, % at 3.6 µM. 0.45% of 220,000 active. AID 1359; in the data active = activation above about 27%;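 also: cells stimulated with NPY near EC25 plus isoproterenol at EC100; 0% = vehicle plus submaximal agonist and 100% = vehicle plus saturating agonist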
NPY-Y1 PAM-ag = human NPY-Y1 potentiation or agonism, primary screen | NPY-Y1 expressing cells, potentiator/agonist activation | 0.37% of 220,000 active | activation, % at 3.6 µM; in the data active = activation above about 33%, passing the limit was not always enough;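 also: cells stimulated with NPY at EC10 then isoproterenol at EC100; 0% = low agonist plus stimulus and 100% = saturating agonist plus stimulus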
NPY-Y1 antag ct = antagonizes human NPY-Y1, counter-screen to NPY-Y2 antagonists; inhibition, % at 3.6 µM; shares compounds with NPY Y2 blocker; cell-based NPY-Y1 antagonism counterscreen; 19% of 710 active; in the data active = inhibition above about 20%;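 also: cells challenged with NPY then isoproterenol with cAMP sensed through a CNG channel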
NPY-Y2 ant conf = human NPY-Y2 antagonism, confirmation; shares compounds with NPY Y2 blocker; HEK293 NPY-Y2 CNG channel, membrane potential fluorescence; inhibition, % at 2.8 µM; 32% of 710 active;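 active = mean inhibition of triplicate wells above the hit cutoff set in the primary screen, cut at about 17% in these data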;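 also: 0% = DMSO with NPY challenge and 100% = BIIE0246 high control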
Numbers without * were called inactive; x = no result shown.

SMILES	NPY Y2 blocker	NPY-Y1 antag	NPY-Y2 PAM-ag	NPY-Y1 PAM-ag	NPY-Y1 antag ct	NPY-Y2 ant conf
CCOC(=O)CSc1nc2ccccc2c(=O)n1CC	4.9	6.6	-4.8	-17.2	x	x
COc1ccc(/C=N/NC(=O)c2cccc(OC(F)(F)C(F)F)c2)cc1O	17.2*	-1.1	-11.7	-25.1	3.1	2.2
CC(C)/C(=N\NS(=O)(=O)c1ccc(Br)cc1)c1cccs1	x	-6.8	5.3	3.3	x	x
O=C(NC(NC(=S)Nc1cccc(C(=O)O)c1)C(Cl)(Cl)Cl)OCc1ccccc1 (stereo not given)	2.4	-3.3	-3.4	-12.7	x	x
Cc1cc(Cl)n2c(nc3cc(F)c(F)cc32)c1C#N	x	21.5*	-1.8	-25.7	x	x
CN(C)c1ccc(NC(=O)CN2CCC(O)(c3ccccc3)CC2)cc1	x	2.7	-1.3	2.5	x	x
CCOc1ccc(C(=O)CC(NCc2cccs2)C(=O)O)cc1 (stereo not given)	x	1.0	-7.4	-18.8	x	x
Cc1cccc(NC(=O)c2cc(N3CCOCC3)nc3ccccc23)c1	4.1	16.0	-14.3	-68.8	x	x
O=[N+]([O-])c1ccccc1Nc1c2ccccc2nc2ccccc12	x	-8.0	48.7*	50.1*	x	x
COc1cc(/C=N/n2cnnc2)ccc1OCc1ccc(C)cc1	39.7*	18.5	-19.8	-41.6	16.1	31.8*
CCC(=O)Nc1ccccc1C(=O)OC(c1ccccc1)c1ccccc1	24.5*	26.9*	-4.3	-24.4	x	x
CCOC(=O)C1(Cc2cccc(F)c2)CCN(C(=O)c2ccoc2C)CC1	x	11.2	-5.7	1.8	x	x
CCS(=O)(=O)N1Cc2ccccc2CC1C(=O)NC(C)C12CC3CC(CC(C3)C1)C2 (stereo not given)	19.4*	10.3	-13.5	-6.7	4.9	9.0
CN(NC(=O)c1ccccc1F)c1ncccc1[N+](=O)[O-]	x	x	-22.2	9.9	x	x
COC(=O)c1ccc(OC)c(CSc2nnc(COc3cccc(C)c3)o2)c1	23.1*	4.0	-9.1	-24.9	16.8	11.7
CC(C(=O)c1ccccc1)[n+]1cccc(C(N)=O)c1 (stereo not given)	x	x	-14.4	-18.6	x	x
COc1ccc(C2Nc3ccccc3C(=O)N2Cc2ccco2)cc1COc1ccc(F)cc1 (stereo not given)	21.7*	19.6	-20.6	-49.8	9.6	8.8
CN(CC(CC(=O)Nc1nncs1)c1ccccc1)S(=O)(=O)c1ccc(Br)cc1 (stereo not given)	17.9*	9.1	-13.1	-16.5	7.2	5.6
COc1ccccc1Nc1nc(N)nc(CSC(=S)N2CCCCC2)n1	x	x	-36.4	-16.4	x	x
Cc1cc(Oc2ccccc2)nc(NCc2ccccc2)n1	20.4*	12.0	-23.3	-21.6	10.8	4.0
Cc1cccc(-n2ccnc2SCC(=O)N2CCCc3ccccc32)c1C	21.0*	17.8	-23.5	-87.7	15.9	47.0*
O=C1CSC(c2cn(-c3ccccc3)nc2-c2cc3ccccc3oc2=O)N1Cc1ccccc1 (stereo not given)	2.9	10.9	-14.7	-27.8	x	x
CSc1nnc2c3ccccc3n(CCc3ccccc3)c2n1	27.7*	28.9*	-11.5	-20.4	x	x
CCN=C(NC#N)SCc1c(F)cccc1Cl	2.9	3.2	0.6	-10.0	x	x
CC(C)(C)n1nnnc1C(c1ccc(C(F)(F)F)cc1)N(Cc1ccc(F)cc1)Cc1ccco1 (stereo not given)	25.6*	32.2*	-31.3	-8.3	x	x
SMILES	NPY Y2 blocker	NPY-Y1 antag	NPY-Y2 PAM-ag	NPY-Y1 PAM-ag	NPY-Y1 antag ct	NPY-Y2 ant conf
CCOc1ccccc1CN(Cc1ccco1)S(=O)(=O)c1ccc(-n2cnnn2)c(OC)c1	17.6*	38.0*	-21.1	-11.2	x	x
NC(=S)NN=C(Cc1ccccc1)Cc1ccccc1	x	3.1	-1.1	3.6	x	x
CCc1ccc(Cc2cnc(NC(=O)C3=NCCN3)s2)cc1	x	3.0	-3.1	-10.3	x	x
O=C(Nc1nc2ccccc2s1)c1cc(-c2ccco2)nc2ccccc12	37.5*	6.7	-115.7	-110.9	64.5*	88.0*
CCCCC[C@H](O)/C=C/[C@@H]1[C@@H](C/C=C\CCCC(=O)O)[C@@H](O)C[C@H]1O	2.1	11.4	-22.6	-73.2	x	x
CCN(c1ccc(NC(=O)COC(=O)c2cccs2)cc1)C(C)C	0.5	5.5	9.0	25.0	x	x
Cc1ccc(OCCNc2ccc(C(F)(F)F)cc2[N+](=O)[O-])cc1	21.3*	-0.1	0.6	18.7	19.6	16.7
CC(=O)c1ccc(N2Cc3ccccc3/C2=N\C(=O)Nc2ccc(Cl)cc2)cc1	24.4*	5.8	6.3	14.7	109.2*	150.5*
COc1ccccc1NC(=O)COc1ccc(Br)cc1CNC1CCCC1	x	21.1*	-9.6	-20.4	x	x
Cc1c(O)c2cccnc2[nH]c1=O	2.5	1.4	3.5	-7.9	x	x
Cc1cc(C)n(-c2nnc(C)n2/N=C/c2ccccc2OCc2ccccc2Cl)n1	17.5*	10.7	-3.0	-3.9	20.1*	10.8
CN(C)c1ccc(N=Nc2ccccc2C(=O)OCC(=O)NCC2CCCCC2)cc1	-4.9	-12.9	53.8*	59.2*	x	x
CC(C)(C)n1nnnc1CN(Cc1cccnc1)Cc1ccccc1Cl	4.6	6.4	-2.5	-12.6	x	x
CCn1c(/C=C/N(C)c2ccccc2)[n+](CC)c2ccc(Cl)cc21	30.6*	26.3*	-2.8	-24.9	x	x
CCN(CC)S(=O)(=O)c1cc(C(=O)Oc2cccc(-c3cnc4ccccc4n3)c2)ccc1OC	20.3*	13.9	-0.1	-48.0	31.1*	13.7
CC(CCc1ccccc1)NC(=O)/C=C/c1ccccc1 (stereo not given)	12.7	15.7	-8.4	-21.7	x	x
CN(CC(CC(=O)Nc1nncs1)c1ccccc1)S(=O)(=O)c1ccccc1 (stereo not given)	8.2	3.6	1.1	18.3	x	x
Clc1ccc(OCCn2c(-c3ccco3)nc3ccccc32)cc1	30.7*	19.1	-24.7	-43.8	32.3*	12.4
Cc1nn(CCO)c(N)c1C1(O)C(=O)Nc2c(Cl)cc(Cl)cc21 (stereo not given)	x	3.7	-1.4	-1.0	x	x
CC(=O)c1c(C)[nH]c(C(=O)N2CCc3ccccc32)c1C	1.2	-3.1	7.6	14.0	x	x
COc1cc2c(cc1OC)-c1cc(N3CCc4ccccc43)nc(=O)n1CC2	x	x	-26.8	-16.9	x	x
COc1ccc(Cc2nc(C(=O)Nc3ccccc3)cs2)cc1	18.3*	14.5	-11.8	-17.9	7.5	8.6
COC(=O)c1cc(Cl)c(NC(=O)c2ccc(C(C)(C)C)cc2)cc1OC	18.3*	10.0	-46.0	-70.2	16.0	30.6*
Cc1ccc(-n2nc(C)cc2Nc2ncc(Cl)cc2Cl)cc1	2.7	10.8	-3.9	-12.4	x	x
COc1cccc(C(=O)NC(=S)Nn2cnnc2)c1OC	x	7.2	1.5	0.9	x	x
CCCc1cc(=O)[nH]c(SCC(=O)c2cc(C)n(C)c2C)n1	18.8*	2.6	-9.4	-39.5	4.0	10.8
